How the values were obtained:
Type in all cases: cell-based
[1] = biological target: CaV1.3 LTCCs expressed in HEK293 cells (Rattus norvegicus, UniProt P27732); test: Automated planar whole-cell patch-clamp recording, CaV1.3; settings: HEK293, read-out: % Inhibition (10 μM) CaV1.3
In short: (§1)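 HEK293 lines stably expressing the channel plus Kir2.1, grown in DMEM/10% FBS at 37 °C, 5% CO2, moved to 28 °C the day before. Automated whole-cell recording at room temperature; bath (mM) 120 NaCl, 20 CsCl, 10 BaCl2, pH 7.4; CsF-based internal. Current read at 0 mV, 250 ms into step from −60 mV, before and after compound or vehicle; only CdCl2 (5 mM)-sensitive current analysed, no leak subtraction.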

[2] = biological target: CaV1.2 LTCCs expressed in HEK293 cells (Homo sapiens, UniProt Q13936); test: Automated planar whole-cell patch-clamp recording, CaV1.2
In short: as §1

[3] = biological target: CaV1.2 L-type calcium channel (Homo sapiens, UniProt Q13936); test: as above; settings: pH 7.4
In short: as §1

Sequence of CaV1.3 LTCCs expressed in HEK293 cells (P27732 whole entry): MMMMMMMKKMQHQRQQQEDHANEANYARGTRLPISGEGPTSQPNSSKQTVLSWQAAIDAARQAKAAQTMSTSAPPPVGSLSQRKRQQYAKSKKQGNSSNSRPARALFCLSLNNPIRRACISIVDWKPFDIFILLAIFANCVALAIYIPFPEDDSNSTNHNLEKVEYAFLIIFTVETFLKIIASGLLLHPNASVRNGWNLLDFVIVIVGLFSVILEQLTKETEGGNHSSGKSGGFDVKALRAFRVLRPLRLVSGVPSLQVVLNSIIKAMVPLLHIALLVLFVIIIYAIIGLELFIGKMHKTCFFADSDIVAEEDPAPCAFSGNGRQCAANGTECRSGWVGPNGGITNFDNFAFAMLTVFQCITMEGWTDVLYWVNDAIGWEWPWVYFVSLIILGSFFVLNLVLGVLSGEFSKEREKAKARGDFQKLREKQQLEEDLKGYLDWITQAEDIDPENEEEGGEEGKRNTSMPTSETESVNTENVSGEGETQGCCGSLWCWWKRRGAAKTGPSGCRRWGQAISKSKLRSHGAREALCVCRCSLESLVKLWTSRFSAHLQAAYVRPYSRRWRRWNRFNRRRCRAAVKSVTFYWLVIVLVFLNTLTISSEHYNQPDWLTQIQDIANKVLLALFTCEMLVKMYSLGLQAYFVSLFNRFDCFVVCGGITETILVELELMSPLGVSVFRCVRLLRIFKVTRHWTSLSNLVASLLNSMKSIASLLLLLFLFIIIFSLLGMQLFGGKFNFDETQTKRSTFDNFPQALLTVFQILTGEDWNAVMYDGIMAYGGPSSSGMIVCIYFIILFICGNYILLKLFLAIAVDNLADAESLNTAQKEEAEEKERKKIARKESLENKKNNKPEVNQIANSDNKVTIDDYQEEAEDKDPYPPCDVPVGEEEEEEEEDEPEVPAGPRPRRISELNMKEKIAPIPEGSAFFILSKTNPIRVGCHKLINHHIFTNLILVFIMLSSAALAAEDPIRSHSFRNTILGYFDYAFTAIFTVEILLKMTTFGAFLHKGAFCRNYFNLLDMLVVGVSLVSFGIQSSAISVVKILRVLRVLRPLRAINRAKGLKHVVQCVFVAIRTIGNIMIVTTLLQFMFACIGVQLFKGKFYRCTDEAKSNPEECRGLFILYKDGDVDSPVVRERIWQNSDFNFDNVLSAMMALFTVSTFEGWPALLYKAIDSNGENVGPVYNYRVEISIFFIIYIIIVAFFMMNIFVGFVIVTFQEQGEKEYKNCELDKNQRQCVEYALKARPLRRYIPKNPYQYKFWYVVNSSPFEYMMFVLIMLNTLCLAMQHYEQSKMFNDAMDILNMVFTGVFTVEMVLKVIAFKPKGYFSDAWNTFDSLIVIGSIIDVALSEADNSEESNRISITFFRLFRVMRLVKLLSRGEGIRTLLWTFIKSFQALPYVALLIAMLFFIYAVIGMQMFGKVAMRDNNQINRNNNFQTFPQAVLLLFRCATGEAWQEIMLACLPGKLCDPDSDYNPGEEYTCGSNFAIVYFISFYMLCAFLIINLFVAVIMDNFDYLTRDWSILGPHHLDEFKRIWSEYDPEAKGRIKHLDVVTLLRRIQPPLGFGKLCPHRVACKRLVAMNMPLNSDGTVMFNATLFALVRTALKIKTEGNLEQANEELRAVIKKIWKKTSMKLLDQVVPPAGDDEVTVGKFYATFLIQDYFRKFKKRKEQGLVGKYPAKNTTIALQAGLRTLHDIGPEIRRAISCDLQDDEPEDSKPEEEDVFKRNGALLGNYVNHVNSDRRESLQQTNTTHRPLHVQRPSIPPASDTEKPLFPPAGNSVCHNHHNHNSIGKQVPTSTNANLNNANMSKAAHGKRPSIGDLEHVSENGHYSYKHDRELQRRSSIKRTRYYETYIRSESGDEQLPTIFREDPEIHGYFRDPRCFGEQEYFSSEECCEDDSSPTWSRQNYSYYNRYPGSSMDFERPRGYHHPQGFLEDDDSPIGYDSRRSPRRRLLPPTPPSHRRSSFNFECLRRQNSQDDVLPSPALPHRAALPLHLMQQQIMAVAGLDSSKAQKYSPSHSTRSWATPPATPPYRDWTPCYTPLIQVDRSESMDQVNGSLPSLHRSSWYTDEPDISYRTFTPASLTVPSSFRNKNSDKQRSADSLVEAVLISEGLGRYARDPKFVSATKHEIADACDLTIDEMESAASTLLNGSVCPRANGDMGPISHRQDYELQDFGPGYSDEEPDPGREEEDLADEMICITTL
Sequence of CaV1.3 LTCCs expressed in HEK293 cells (P54287 whole entry partner): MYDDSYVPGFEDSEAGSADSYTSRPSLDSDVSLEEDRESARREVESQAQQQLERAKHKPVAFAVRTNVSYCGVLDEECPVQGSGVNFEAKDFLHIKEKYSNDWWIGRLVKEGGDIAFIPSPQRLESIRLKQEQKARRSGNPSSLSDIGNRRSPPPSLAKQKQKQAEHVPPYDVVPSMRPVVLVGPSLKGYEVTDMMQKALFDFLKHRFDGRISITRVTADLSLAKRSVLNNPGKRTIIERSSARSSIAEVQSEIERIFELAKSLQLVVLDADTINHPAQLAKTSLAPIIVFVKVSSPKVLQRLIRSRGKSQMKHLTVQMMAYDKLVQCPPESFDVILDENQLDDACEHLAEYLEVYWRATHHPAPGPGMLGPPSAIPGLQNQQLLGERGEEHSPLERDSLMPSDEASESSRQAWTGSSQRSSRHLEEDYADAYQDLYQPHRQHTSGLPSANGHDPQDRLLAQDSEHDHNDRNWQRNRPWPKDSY
Sequence of CaV1.3 LTCCs expressed in HEK293 cells (P54290 25-1091 partner): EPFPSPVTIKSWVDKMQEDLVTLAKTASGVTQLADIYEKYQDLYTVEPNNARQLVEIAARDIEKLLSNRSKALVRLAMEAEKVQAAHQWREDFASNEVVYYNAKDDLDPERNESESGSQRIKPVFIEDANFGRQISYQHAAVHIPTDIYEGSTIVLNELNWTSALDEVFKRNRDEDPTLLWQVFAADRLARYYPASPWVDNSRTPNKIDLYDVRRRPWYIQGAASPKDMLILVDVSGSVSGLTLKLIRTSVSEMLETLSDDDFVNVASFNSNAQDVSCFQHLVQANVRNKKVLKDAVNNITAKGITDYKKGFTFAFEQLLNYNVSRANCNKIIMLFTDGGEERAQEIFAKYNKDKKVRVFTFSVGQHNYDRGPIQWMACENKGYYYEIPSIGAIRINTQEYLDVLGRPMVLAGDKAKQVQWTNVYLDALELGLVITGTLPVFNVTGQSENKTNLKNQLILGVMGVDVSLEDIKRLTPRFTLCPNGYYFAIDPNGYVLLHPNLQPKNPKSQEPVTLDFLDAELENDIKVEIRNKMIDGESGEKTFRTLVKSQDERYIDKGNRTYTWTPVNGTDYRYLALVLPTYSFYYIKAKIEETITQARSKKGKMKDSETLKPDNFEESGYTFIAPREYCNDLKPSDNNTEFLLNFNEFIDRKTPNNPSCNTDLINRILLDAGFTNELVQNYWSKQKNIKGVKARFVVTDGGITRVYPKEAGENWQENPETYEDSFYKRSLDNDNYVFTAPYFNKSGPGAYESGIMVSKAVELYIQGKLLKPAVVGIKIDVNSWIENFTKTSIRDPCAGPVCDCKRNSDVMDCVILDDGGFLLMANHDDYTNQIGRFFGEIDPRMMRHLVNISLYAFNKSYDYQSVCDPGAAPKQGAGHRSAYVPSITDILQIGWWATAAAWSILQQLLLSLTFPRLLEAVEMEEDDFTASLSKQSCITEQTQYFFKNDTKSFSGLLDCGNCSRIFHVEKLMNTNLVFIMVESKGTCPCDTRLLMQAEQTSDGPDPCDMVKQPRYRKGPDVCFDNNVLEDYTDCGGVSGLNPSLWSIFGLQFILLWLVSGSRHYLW

O=C1C(c2cccc(C(F)(F)F)c2)C(=O)N(CCc2cccc(Cl)c2)C(=O)N1CCCCc1ccc(Cl)cc1 (centres unmarked) [14e, 1-(3-Chlorophenethyl)-3-(4-(4-chlorophenyl)butyl)-5-(3-(trifluoromethyl)phenyl)pyrimidine-2,4,6(1H,3H,5H)-trione]
inhibition at 10 µM [1]: 93.8% | IC50 [2]: 2.41 µM | inhibition at 10 µM [3]: 96.1%

O=C1C(c2cccc(C(F)(F)F)c2)C(=O)N(CCc2cccc(Cl)c2)C(=O)N1CCCc1cccc(Cl)c1 (centres unmarked) [14c, 1-(3-Chlorophenethyl)-3-(3-(3-chlorophenyl)propyl)-5-(3-(trifluoromethyl)phenyl)pyrimidine-2,4,6(1H,3H,5H)-trione]
inhibition at 10 µM [1]: 97.3% | inhibition at 10 µM [3]: 99.2%

O=C1C(c2cccc(C(F)(F)F)c2)C(=O)N(CCc2cccc(Cl)c2)C(=O)N1CCCc1ccc(C(F)(F)F)cc1 (centres unmarked) [14d, 1-(3-Chlorophenethyl)-5-(3-(trifluoromethyl)phenyl)-3-(3-(4-(trifluoromethyl)phenyl)propyl)pyrimidine-2,4,6(1H,3H,5H)-trione]
inhibition at 10 µM [1]: 93.1% | IC50 [2]: 4.53 µM | inhibition at 10 µM [3]: 81.2%

O=C1C(c2cccc(C(F)(F)F)c2)C(=O)N(CCc2cccc(Cl)c2)C(=O)N1CCCCc1ccc(C(F)(F)F)cc1 (centres unmarked) [14g, 1-(3-Chlorophenethyl)-5-(3-(trifluoromethyl)phenyl)-3-(4-(4-(trifluoromethyl)phenyl)butyl)pyrimidine-2,4,6(1H,3H,5H)-trione]
inhibition at 10 µM [1]: 82.8% | inhibition at 10 µM [3]: 88.2%

O=C1C(c2cccc([N+](=O)[O-])c2)C(=O)N(C2CCCC2)C(=O)N1CCCCc1cccc(Cl)c1 (centres unmarked) [14a, 1-(4-(3-Chlorophenyl)butyl)-3-cyclopentyl-5-(3-nitrophenyl)pyrimidine-2,4,6(1H,3H,5H)-trione]
inhibition at 10 µM [1]: 76.9% | IC50 [2]: 3.72 µM | inhibition at 10 µM [3]: 72.7%

O=C1C(c2cccc(C(F)(F)F)c2)C(=O)N(CCc2cccc(Cl)c2)C(=O)N1CCCCc1cccc(Cl)c1 (centres unmarked) [14f, 1-(3-Chlorophenethyl)-3-(4-(3-chlorophenyl)butyl)-5-(3-(trifluoromethyl)phenyl) pyrimidine-2,4,6(1H,3H,5H)-trione]
inhibition at 10 µM [1]: 79.8% | inhibition at 10 µM [3]: 100%

O=C1C(c2cccc(C(F)(F)F)c2)C(=O)N(CCc2cccc(Cl)c2)C(=O)N1CCCc1ccc(Cl)cc1 (centres unmarked) [14b, 1-(3-Chlorophenethyl)-3-(3-(4-chlorophenyl)propyl)-5-(3-(trifluoromethyl)phenyl)pyrimidine-2,4,6(1H,3H,5H)-trione]
inhibition at 10 µM [1]: 95.6% | inhibition at 10 µM [3]: 98.8%

Source: PMC9089348 (ACS Omega, 2022)
